Assay results pooled from the literature.
Each line is one published result; the experiments were not run side by side.

Cc1cc(-c2nsc(=O)o2)c(S(C)(=O)=O)s1 — half-life (chemical stability; culture medium): 13.5 min
O=C(NC1CCCCC1)Oc1ccc(-c2ccccc2)cc1 — half-life (metabolic stability; male Wistar rat, liver S9; 1 µM, pH 7.4): 19 min
CCN(CC)CCCC[C@H](NC(=O)[C@H](CC(C)C)NC(=O)[C@H](C)NC(=O)[C@H](Cc1ccccc1)NC(=O)c1ccc(C(C)(C)C)cc1)C(=O)N[C@@H](CO)C(=O)OC — bioavailability (male Swiss mouse, plasma; intraperitoneal, 10 mg/kg): 25%
NS(=O)(=O)c1ccc(Cc2c(-c3cccc(-c4ccccc4)c3)nn(-c3nc(C(=O)O)cs3)c2C2CC2)cc1 — bioavailability (male CD-1 mouse, plasma; oral, 50 mg/kg): ~50%
COc1ncccc1-c1cnn2ccc(N3CCN(C(=O)OC(C)C)CC3)nc12 — bioavailability (mouse, plasma; oral, 10 mg/kg): ~100%
C[C@]12CC[C@H](n3ccnc3)CC1=CC[C@@H]1[C@@H]2CC[C@]2(C)C(n3cnc4ccccc43)=CC[C@@H]12.Cl — AUC(0-t) (male CD-1 mouse, plasma; intravenous, 1 mg/kg): 2040 ng·h/mL
CCC[C@@](N)(CO)CCc1ccc(OCCCCCC(C)C)cc1 — AUC(0-t) (mouse, plasma; intravenous, 5 mg/kg): 0.714 µM·h
O=C(Nc1nccs1)C(c1cc(F)ccc1O)N1Cc2ccc(-c3ccc(N4CCNCC4)cc3)cc2C1=O (centres unmarked) — bioavailability (mouse, plasma; oral, 20 mg/kg): 3%
Cc1cc(C)nc(Nc2ncc(C(=O)NCCc3c(C)[nH]c4ccccc34)cn2)c1 — half-life (metabolic stability; rat, liver microsomes; 1 µM): 3.8 min
O=C(NC1CCCCC1)Oc1ccc2ccccc2c1 — half-life (metabolic stability; male Wistar rat, liver S9; 1 µM, pH 7.4): 5 min
CSc1sc(C)cc1-c1nsc(=O)o1 — half-life (chemical stability; culture medium): 110 min
